The test system of experiment [1] is Schizosaccharomyces pombe. The experiment in a line: Antifungal activity against Schizosaccharomyces pombe DSM 70572 by serial dilution method. It counts as functional, organism-based.
Another experiment deals with Micrococcus luteus. The experiment in a line: Antibacterial activity against Micrococcus luteus DSM 1790 by serial dilution method. The class given is functional, organism-based.
In another experiment the test system is Wickerhamomyces anomalus. The experiment in a line: Antifungal activity against Pichia anomala DSM 6766 by serial dilution method. It counts as functional, organism-based.
Experiment [2] has as its system L929. The experiment in a line: Induction of nuclear fragmentation in mouse L929 cells at cytotoxic IC50 by DAPI staining based microscopic method. The class given is functional, cell-based.
Experiment [3] has as its system Chromobacterium violaceum. The experiment in a line: Antibacterial activity against Chromobacterium violaceum DSM 30191 by serial dilution method. It counts as functional, organism-based.
The test system of experiment [4] is Mycolicibacterium smegmatis. The experiment in a line: Antibacterial activity against Mycobacterium smegmatis ATCC 700084 by serial dilution method. The class given is functional, organism-based.
The next experiment deals with Pseudomonas aeruginosa. The experiment in a line: Antibacterial activity against Pseudomonas aeruginosa PA14 by serial dilution method. The class given is functional, organism-based.
Another experiment has as its system A-431. The experiment in a line: Cytotoxicity against human A431 cells assessed as reduction in cell viability after 5 days by MTT assay. The class given is functional, cell-based. The conditions noted are these: A-431, 120 h. The procedure, abridged: (§1)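 MTT viability assay run over 5 days on a panel of eight lines (L929, KB3.1, A431, A549, SKOV-3, PC-3, MCF-7, U2OS). IC50 values were derived.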

The subject of another experiment is Mucor hiemalis. The experiment in a line: Antifungal activity against Mucor hiemalis DSM 2656 by serial dilution method. It counts as functional, organism-based.
Another experiment deals with Yamadazyma tenuis. The experiment in a line: Antifungal activity against Candida tenuis MUCL 29892 by serial dilution method. The class given is functional, organism-based.
Experiment [5] concerns L929. The experiment in a line: Cytotoxicity against mouse L929 cells assessed as reduction in cell viability after 5 days by MTT assay. The class given is functional, cell-based. The conditions noted are these: L929, 120 h. A digest of the protocol:
as §1

The test system of another experiment is Staphylococcus aureus. The experiment in a line: Antibacterial activity against Staphylococcus aureus DSM 346 by serial dilution method. It counts as functional, organism-based.
The test system of a further experiment is Candida albicans. The experiment in a line: Antifungal activity against Candida albicans DSM 1665 by serial dilution method. It counts as functional, organism-based.
Another experiment relates to KB 3-1. The experiment in a line: Cytotoxicity against human KB3-1 cells assessed as reduction in cell viability after 5 days by MTT assay. It counts as functional, cell-based. Conditions: KB 3-1, 120 h. The procedure, abridged:
as §1

The next experiment has as its system SK-OV-3. The experiment in a line: Cytotoxicity against human SKOV3 cells assessed as reduction in cell viability after 5 days by MTT assay. The class given is functional, cell-based. The conditions noted are these: SK-OV-3, 120 h. A digest of the protocol:
as §1

The test system of another experiment is Escherichia coli. The experiment in a line: Antibacterial activity against Escherichia coli DSM 498 by serial dilution method. It counts as functional, organism-based.
The subject of the next experiment is Lepidium sativum. The experiment in a line: Phytotoxicity against Lepidium sativum assessed as inhibition of seedling germination at 100 ug/disk. The class given is functional, organism-based.
For the next experiment, the system named is U2OS. The experiment in a line: Cytotoxicity against human U2OS cells assessed as reduction in cell viability after 5 days by MTT assay. The class given is functional, cell-based. Conditions: 120 h. A digest of the protocol:
as §1

Another experiment concerns PC-3. The experiment in a line: Cytotoxicity against human PC3 cells assessed as reduction in cell viability after 5 days by MTT assay. The conditions noted are these: PC-3, 120 h. It counts as functional, cell-based. A digest of the protocol:
as §1

The subject of another experiment is Caenorhabditis elegans. The experiment in a line: Nematicidal activity against Caenorhabditis elegans up to 100 ug/ml. It counts as functional, organism-based.
For another experiment, the system named is Bacillus subtilis. The experiment in a line: Antibacterial activity against Bacillus subtilis DSM 10 by serial dilution method. It counts as functional, organism-based.
Another experiment concerns MCF7. The experiment in a line: Cytotoxicity against human MCF7 cells assessed as reduction in cell viability after 5 days by MTT assay. The class given is functional, cell-based. The conditions noted are these: MCF7, 120 h. The procedure, abridged: as §1
A further experiment concerns Setaria italica. The experiment in a line: Phytotoxicity against Setaria italica assessed as inhibition of seedling germination at 100 ug/disk. The class given is functional, organism-based.
The test system of a further experiment is Rhodotorula glutinis. The experiment in a line: Antifungal activity against Rhodotorula glutinis DSM 10134 by serial dilution method. The class given is functional, organism-based.
The next experiment has as its system A549. The experiment in a line: Cytotoxicity against human A549 cells assessed as reduction in cell viability after 5 days by MTT assay. It counts as functional, cell-based. Conditions: A549, 120 h. The procedure, abridged: as §1
The next experiment deals with Aspergillus fumigatus. The experiment in a line: Antifungal activity against Aspergillus fumigatus DSM 819 by serial dilution method. The class given is functional.
The test system of another experiment is Sclerotinia sclerotiorum. The experiment in a line: Antifungal activity against Sclerotinia sclerotiorum DSM 1946 at 20 ug/disk after 5 days by disk diffusion assay. The class given is functional, organism-based. A digest of the protocol: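 Disk diffusion on YMG medium seeded with a mycelial suspension of the non-sporulating fungus; paper disks loaded with test material; inhibition zone diameter in mm read after 5 days.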

≈ marks a conversion by molar mass, not a printed value. Calls of active or inactive are those of the source. The calls are words filed in the database; no cut-off is given here.

With `CC(=O)CC1=C(C)C=C2C[C@@H](C)[C@@H](O)[C@@H](C)[C@@H]2[C@H]1/C=C(C)/C=C(C)/C=C/C(=O)O`, the outcome (in experiment [1]; in the experiment on Micrococcus luteus; in the experiment on Wickerhamomyces anomalus; in experiment [3]; in [4]; in the experiment on Pseudomonas aeruginosa) was inactive. Further, the result in the experiment on Mucor hiemalis, with Yamadazyma tenuis, in the experiment on Staphylococcus aureus, with Candida albicans, with Escherichia coli and in the experiment on Lepidium sativum was inactive. Besides, the outcome with Caenorhabditis elegans, in the experiment with Bacillus subtilis, in the experiment with Setaria italica and in the experiment on Rhodotorula glutinis was inactive. Besides, the outcome in the experiment on L929 [2] was Active. Moreover, the IC50 in the experiment on A-431 was 35.1 µM; with L929 [5] it was 17.3 µM; in the experiment on KB 3-1, 11.3 µM; in the experiment on SK-OV-3, 32.4 µM; in the experiment with U2OS, over 2510 µM; in the experiment with PC-3, 60.2 µM. The IC50 was found to be 22.1 µM with MCF7 and 70.3 µM in the experiment on A549.

As for `C[C@@H]1C[C@@H]([C@H](O)CC2CC(=O)NC(=O)C2)C(=O)[C@@H](C)C1` [CYCLOHEXIMIDE], the MIC in the experiment with Aspergillus fumigatus stood at 33.3 µg/mL (≈ 118 µM).

NYSTATIN gave an inhibition zone (IZ) with Sclerotinia sclerotiorum of 32 mm.

For `COC(=O)/C=C/C(C)=C/C(C)=C/[C@H]1C(C[C@H](C)O)=C(C)C=C2C[C@@H](C)C(=O)[C@@H](C)[C@@H]21`, the result (in [1]; in the experiment with Micrococcus luteus; in the experiment on Wickerhamomyces anomalus; in experiment [3]; in [4]; with Pseudomonas aeruginosa) was inactive. Further, the result in the experiment on Mucor hiemalis, in the experiment on Yamadazyma tenuis, in the experiment on Staphylococcus aureus, with Candida albicans, with Escherichia coli and with Lepidium sativum was inactive. Moreover, the outcome in the experiment with Caenorhabditis elegans, in the experiment on Bacillus subtilis, in the experiment with Setaria italica and in the experiment on Rhodotorula glutinis was inactive. Besides, the outcome in the experiment on L929 [2] was Active. For the same compound, the half-inhibitory concentration (IC50) in the experiment with A-431 was 55.8 µM; with L929 [5] it was 80 µM; with KB 3-1, 23 µM; with SK-OV-3 it was 29.1 µM; in the experiment on U2OS it was over 2430 µM; with PC-3 it was 41.2 µM. Further, the values for the IC50 in the experiment on MCF7 and with A549 were 55.8 µM and 41.2 µM, respectively.

Take `CC(=O)CC1=C(C)C=C2C[C@@H](C)C(=O)[C@@H](C)[C@@H]2[C@H]1/C=C(C)/C=C(C)\C=C\C(=O)O`: the result (in experiment [1]; in the experiment on Micrococcus luteus; in the experiment with Wickerhamomyces anomalus; in experiment [3]; in experiment [4]; with Pseudomonas aeruginosa) was inactive. The result in the experiment with Mucor hiemalis, in the experiment with Yamadazyma tenuis, in the experiment on Staphylococcus aureus, with Candida albicans, with Escherichia coli and with Lepidium sativum was inactive. For the same compound, the result in the experiment with Caenorhabditis elegans, with Bacillus subtilis, in the experiment on Setaria italica and in the experiment on Rhodotorula glutinis was inactive. Besides, the result with L929 [2] was Active. The IC50 in the experiment on A-431 is 17.9 µM; in the experiment with L929 [5], 24.7 µM; in the experiment with KB 3-1 it was 17.4 µM; in the experiment with SK-OV-3 it was 20.2 µM; in the experiment with U2OS, over 2520 µM; in the experiment with PC-3, 45.4 µM. For the same compound, the values for the half-maximal inhibitory concentration (IC50) in the experiment with MCF7 and with A549 were 15.4 µM and 47.9 µM, respectively.

For `C/C(=C\c1csc(C)n1)[C@@H]1C[C@@H]2O[C@]2(C)CCC[C@H](C)[C@H](O)[C@@H](C)C(=O)C(C)(C)[C@@H](O)CC(=O)O1` [PATUPILONE], the IC50 in the experiment with A-431 was determined as 7.3e-05 µM; in the experiment with L929 [5], 0.0017 µM; with KB 3-1, 6.1e-05 µM; with SK-OV-3, 2.36e-05 µM; in the experiment with U2OS it was 0.000104 µM; in the experiment with PC-3 it was 0.00025 µM. For the same compound, the 50% inhibitory concentration (IC50) in the experiment with MCF7 and in the experiment on A549 was 0.00015 µM throughout.

Take `COC(=O)/C=C/C(C)=C/C(C)=C/[C@H]1C(CC(C)=O)=C(C)C=C2C[C@@H](C)C(=O)[C@@H](C)[C@@H]21`: the outcome (in experiment [1]; in the experiment with Micrococcus luteus; in the experiment with Wickerhamomyces anomalus; in experiment [3]; in [4]; with Pseudomonas aeruginosa) was inactive. Also, the result in the experiment with Mucor hiemalis, with Yamadazyma tenuis, in the experiment on Staphylococcus aureus, with Candida albicans, with Escherichia coli and in the experiment with Lepidium sativum was inactive. Further, the outcome with Caenorhabditis elegans, with Bacillus subtilis, in the experiment on Setaria italica and in the experiment with Rhodotorula glutinis was inactive. Besides, the outcome in the experiment on L929 [2] was Active. The IC50 in the experiment on A-431 is over 2440 µM; with L929 [5] it was 53.6 µM; with KB 3-1 it was 51.2 µM; in the experiment on SK-OV-3, over 2440 µM; in the experiment with U2OS, 22.2 µM; in the experiment on PC-3, over 2440 µM. Besides, the IC50 in the experiment with MCF7 and in the experiment with A549 was over 2440 µM in each case.
